Experimental data published in ChEMBL document CHEMBL4480375, “Synthesis and receptor binding of thiophene bioisosteres of potent GluN2B ligands with a benzo[7]annulene-scaffold” (Medchemcomm, 2019).
Each block holds one molecule with its values, some of them ahead of it.

Experiments:
[1] = target: Sigma non-opioid intracellular receptor 1 (Cavia porcellus, UniProt Q60492); assay: Displacement of [3H]-(+)-pentazocine from sigma1 receptor in guinea pig brain cortex membranes measured after 120 mins by scintillation counting analysis; type: cell membranes
Chain of Sigma non-opioid intracellular receptor 1 (Q60492 whole entry): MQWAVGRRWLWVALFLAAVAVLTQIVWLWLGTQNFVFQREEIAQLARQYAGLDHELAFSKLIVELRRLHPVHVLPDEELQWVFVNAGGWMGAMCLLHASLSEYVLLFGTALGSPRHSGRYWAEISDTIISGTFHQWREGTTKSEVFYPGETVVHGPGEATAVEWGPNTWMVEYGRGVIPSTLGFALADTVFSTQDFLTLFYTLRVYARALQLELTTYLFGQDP

[2] = target: T1, Glutamate receptor ionotropic, NMDA 2B (Homo sapiens, UniProt Q13224); assay: Displacement of [3H]-ifenprodil from GluN2B (unknown origin) expressed in mouse L(tk) cells measured after 120 mins by scintillation counting analysis
T1 sequence (Q13224 whole entry): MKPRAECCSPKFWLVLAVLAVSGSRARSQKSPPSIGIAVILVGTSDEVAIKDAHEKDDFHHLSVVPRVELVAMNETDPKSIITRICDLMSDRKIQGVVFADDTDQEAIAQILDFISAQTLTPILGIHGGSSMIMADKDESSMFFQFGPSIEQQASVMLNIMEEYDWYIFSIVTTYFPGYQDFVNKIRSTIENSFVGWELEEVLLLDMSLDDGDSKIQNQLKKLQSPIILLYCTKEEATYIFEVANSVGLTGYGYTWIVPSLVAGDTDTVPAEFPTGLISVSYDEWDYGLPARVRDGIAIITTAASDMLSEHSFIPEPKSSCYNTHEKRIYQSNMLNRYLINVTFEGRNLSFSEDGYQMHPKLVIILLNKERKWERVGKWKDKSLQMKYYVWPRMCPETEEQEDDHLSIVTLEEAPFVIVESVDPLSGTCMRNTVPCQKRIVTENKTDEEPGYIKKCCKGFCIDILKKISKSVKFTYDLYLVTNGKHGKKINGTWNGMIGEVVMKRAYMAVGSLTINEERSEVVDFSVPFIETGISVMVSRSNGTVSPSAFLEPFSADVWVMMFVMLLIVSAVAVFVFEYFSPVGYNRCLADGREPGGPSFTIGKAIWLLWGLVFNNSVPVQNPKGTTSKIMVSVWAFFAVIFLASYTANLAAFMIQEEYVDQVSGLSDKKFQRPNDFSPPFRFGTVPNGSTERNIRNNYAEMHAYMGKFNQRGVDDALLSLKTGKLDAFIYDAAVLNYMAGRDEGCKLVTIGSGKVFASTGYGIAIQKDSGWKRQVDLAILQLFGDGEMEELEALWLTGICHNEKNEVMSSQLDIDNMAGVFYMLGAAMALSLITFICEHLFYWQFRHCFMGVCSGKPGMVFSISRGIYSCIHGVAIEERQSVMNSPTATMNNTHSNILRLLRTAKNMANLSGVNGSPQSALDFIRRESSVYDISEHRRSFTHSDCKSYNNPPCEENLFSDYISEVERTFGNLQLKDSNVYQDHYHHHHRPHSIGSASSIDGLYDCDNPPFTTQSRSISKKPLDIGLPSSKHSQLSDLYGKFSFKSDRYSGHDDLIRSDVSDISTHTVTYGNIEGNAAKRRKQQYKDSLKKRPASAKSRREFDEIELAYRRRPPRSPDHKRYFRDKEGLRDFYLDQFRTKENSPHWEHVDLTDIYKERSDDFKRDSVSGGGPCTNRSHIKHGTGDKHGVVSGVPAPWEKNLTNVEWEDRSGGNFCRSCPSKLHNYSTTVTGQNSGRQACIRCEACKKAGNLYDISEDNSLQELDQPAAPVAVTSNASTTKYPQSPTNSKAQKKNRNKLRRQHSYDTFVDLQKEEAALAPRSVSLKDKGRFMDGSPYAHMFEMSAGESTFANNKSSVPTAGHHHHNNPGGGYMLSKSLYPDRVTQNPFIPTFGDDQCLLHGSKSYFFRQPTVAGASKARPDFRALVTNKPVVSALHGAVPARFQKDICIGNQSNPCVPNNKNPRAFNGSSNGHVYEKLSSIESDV

[3] = target: Glutamate receptor ionotropic, NMDA 2B (Homo sapiens, UniProt Q05586+Q13224); assay: Displacement of [3H]-ifenprodil from GluN2B (unknown origin) expressed in L(tk) cells by radio ligand binding assay; type: cell-based
Chain of Glutamate receptor ionotropic, NMDA 2B (Homo sapiens, UniProt Q05586+Q13224) (Q13224 whole entry, one chain of several): as the sequence (Q13224 whole entry) above
How it was run: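 Mouse L(tk-) cells stably carrying dexamethasone-inducible GluN1a/GluN2B (1:5) were induced for 24 h with 4 μM dexamethasone plus 4 μM ketamine, then sonicated to membranes (about 20 μg protein). […] Filtration and scintillation counting, in duplicate. Ki by Cheng–Prusoff (Kd 7.6 nM), mean ± SEM of n=3.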

[4] = target: T2, Sigma intracellular receptor 2 (Rattus norvegicus, UniProt Q5U3Y7); assay: Displacement of [3H]di-o-tolylguanidine from sigma2 receptor in rat liver membranes measured after 120 mins by scintillation counting analysis; type: cell membranes
T2 sequence (Q5U3Y7 whole entry): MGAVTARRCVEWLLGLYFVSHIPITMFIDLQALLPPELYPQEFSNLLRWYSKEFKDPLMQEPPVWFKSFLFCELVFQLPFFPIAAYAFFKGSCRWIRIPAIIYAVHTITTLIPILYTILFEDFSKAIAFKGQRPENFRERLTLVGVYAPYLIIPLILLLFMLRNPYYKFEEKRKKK

[5] = target: T1, Glutamate receptor ionotropic, NMDA 2B; assay: Inhibition of GluN2B (unknown origin)

Compound: COc1ccc2c(c1)CC[C@H](NCCCc1ccccc1)C[C@@H]2O (relative stereo)
Ki [1]: 0.132 µM
Ki [4]: 0.0092 µM

Compound: COc1ccc2c(c1)CC[C@H](NCCCc1ccccc1)C[C@H]2O (relative stereo)
Ki [5]: 0.048 µM
Ki [1]: 0.167 µM
Ki [2]: 0.048 µM
Ki [4]: 1.1 µM

Further molecules by falling Ki [1], results first:

Ki [1]: 0.737 µM
Ki [2]: 0.204 µM
Ki [4]: 0.606 µM
Compound: OC1CC(NCc2ccccc2)CCc2sccc21 (mixture of isomers)

Ki [1]: 0.47 µM
Ki [2]: 0.128 µM
Ki [3]: 0.128 µM
Ki [4]: 0.77 µM
Compound: Nc1ccc2c(c1)CCC(NCc1ccccc1)CC2 (stereo unspecified)

Ki [1]: 0.079 µM
Ki [2]: 0.026 µM
Ki [4]: 0.05 µM
Compound: c1ccc(CNC2CCc3ccsc3CC2)cc1 (stereo unspecified)
